High-throughput results (PubChem)
The full list was thinned out, with hits kept by preference.
H69AR inhibit = proliferation blockers of H69AR lung cancer cells, primary screen, cell-based, human, 86K library; 85,000 tested, 6% active; AID 598, 2007; viability, % at 10 µM; H69AR lung tumor viability, ATP luminescence, 72 h; stronger effect = lower value;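 active = viability at or below 40%; inactive = viability above 40%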;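 note: multidrug resistant small cell line overexpressing MRP-1 efflux transporter; 100% = mean luminescence of untreated control wells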
PTEN del growth = growth suppression of PTEN-null HCT116, primary screen, cell-based, CellTiter-Glo | 140,000 tested, 1.2% active | HCT116 PTEN-null viability, 60 h; stronger effect = lower value | AID 827, 2007 | viability, % at 10 µM;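 active = viability at or below a set limit, 4 SD under the median of all tested compounds, cut at about 3.7% in these data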;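 note: PTEN knockout HCT116 line with beta catenin targeted HCT116 as companion control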
bCat KO growth = primary screen for growth suppressors in beta-catenin knockout HCT116 cells (colon tumor, human) | HCT116 beta-catenin knockout viability, CellTiter-Glo, 60 h; stronger effect = lower value | viability, % at 10 µM | 140,000 tested, 1.5% active | AID 818, 2007;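 active = viability at or under a set limit, the compound median less 4 SD, cut at about 6% in these data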;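 note: 0% = Hyamine 1622 control at 20 µM and 100% = untreated cell control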
Fibroblast inh = antiproliferative effect on LL 47 fibroblasts – human, LL 47 cells, CellTiter-Glo luminescence, primary screen. LL 47 human lung fibroblast viability, ATP luminescence; stronger effect = lower value. viability, % at 10 µM. 85,000 tested, 1.1% active. AID 719, 2007;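 active = viability at or below 50% in the single dose screen; inactive = viability above 50%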;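 note: compound exposure lasted 72 h before the ATP readout; 100% = median luminescence of untreated cell-only wells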
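Test system: LL 47 human lung fibroblasts / Incubation: 72 h compound exposure at 37 °C after overnight plating / Technique: luminescent ATP detection, CellTiter-Glo / Compound dosing: 0.1% DMSO in all compound wells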
HUVEC inhibit = inhibitors of HUVEC proliferation, primary screen, cell-based, 384-well. CellTiter-Glo luminescence, 72 h; stronger effect = lower value. 86,000 tested, 1.1% active. viability, % at 10 µM (by protocol);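 active = viability at or below 30%; inactive = viability above 30%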;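 note: 100% = median luminescence of DMSO-only cell control wells on each plate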
Active calls of the source: *.

What do the screens show for `COc1ccc(Cn2c(CCC(=O)Nc3ccccc3)nc3cccnc32)cc1`?
H69AR inhibit: 89; PTEN del growth: 104; bCat KO growth: 93; Fibroblast inh: 95; HUVEC inhibit: 75

Results for FC(F)(F)c1nc2ccccc2c2nc3ccccc3n12 ?
PTEN del growth: 99; bCat KO growth: 97

Results for Cc1ccc2nc(SC(C)C(=O)Nc3cccc([N+](=O)[O-])c3)[nH]c2c1 (stereo not drawn) ?
PTEN del growth: 90; bCat KO growth: 83

How did CN(C)S(=O)(=O)c1ccc(S(=O)(=O)NC2CCOC(C)(C)C2)cc1 (stereo not drawn) do in these assays?
H69AR inhibit: 90; PTEN del growth: 94; bCat KO growth: 87; Fibroblast inh: 91; HUVEC inhibit: 94

How did CCOC(=S)SCC(=O)N1CCc2cc(OC)ccc2C1C1C(=O)CCCC1=O (stereo not drawn) do in these assays?
PTEN del growth: 13; bCat KO growth: 15

What do the screens show for `Cc1cc(N=Cc2c(O)n(-c3ccc4c(c3)OCO4)c(=O)c3ccccc23)ccn1`?
H69AR inhibit: 21*; PTEN del growth: 80; bCat KO growth: 83; Fibroblast inh: 73; HUVEC inhibit: 87

How did CC1=C(C(=O)OCC(C)C)C(c2cccs2)NC(=S)N1 (stereo not drawn) do in these assays?
PTEN del growth: 82; bCat KO growth: 83

How did Cc1ccc(Cn2ccc(=O)c(OCc3c(Cl)cccc3Cl)c2C)cc1 do in these assays?
H69AR inhibit: 25*; PTEN del growth: 40; bCat KO growth: 19; Fibroblast inh: 86; HUVEC inhibit: 72

How did O=C(CSc1nnc(Cc2ccccc2)o1)Nc1ccc2c(c1)OCO2 do in these assays?
H69AR inhibit: 65; PTEN del growth: 94; bCat KO growth: 94; Fibroblast inh: 98; HUVEC inhibit: 89

Results for COc1ccc(-c2cnnc(N/N=C/c3ccc(O)c(O)c3)n2)cc1 ?
PTEN del growth: 2.9*; bCat KO growth: 4.5*

Results for Cc1ccccc1NC(=O)c1ccccc1NC(=O)CCC(=O)O ?
PTEN del growth: 91; bCat KO growth: 90

How did CC(NC(=O)c1ccccc1)c1nc2ccccc2n1Cc1ccccc1F (stereo not drawn) do in these assays?
H69AR inhibit: 12*; PTEN del growth: 66; bCat KO growth: 76; Fibroblast inh: 92; HUVEC inhibit: 103

What do the screens show for `Cc1ccc(Cn2c(=N)n(CC(O)COc3ccccc3)c3ccccc32)cc1` (stereo not drawn)?
H69AR inhibit: -0.1*; PTEN del growth: 0.5*; bCat KO growth: 0.5*; Fibroblast inh: 22*; HUVEC inhibit: 2.7*

How did Nc1nnnn1/N=C/c1ccccc1OCc1ccc(Cl)cc1Cl do in these assays?
PTEN del growth: 52; bCat KO growth: 45

How did O=C(CCSc1nnc(-c2ccncc2)o1)Nc1ccccc1Cl do in these assays?
H69AR inhibit: 88; PTEN del growth: 84; bCat KO growth: 76; Fibroblast inh: 98; HUVEC inhibit: 106

Results for O=c1c2c3nc4ccccc4nc3n(-c3ccc4c(c3)OCCO4)c2ncn1CC1CCCO1 (stereo not drawn) ?
H69AR inhibit: 90; Fibroblast inh: 109; HUVEC inhibit: 102

How did Cc1[nH]n(-c2cccc3ccccc23)c(=O)c1/C=N/NC(=O)c1cccc([N+](=O)[O-])c1 do in these assays?
PTEN del growth: 3.6*; bCat KO growth: 4.5*

What do the screens show for `Cc1cccc(-c2nnc(NC(=O)c3ccc(Cl)cc3)o2)c1`?
H69AR inhibit: 25*; PTEN del growth: 6; bCat KO growth: 29; Fibroblast inh: 106; HUVEC inhibit: 3.2*

What do the screens show for `Cc1cc(C(=O)NNC(=S)NC(=O)/C=C/c2ccccc2Cl)n[nH]1`?
H69AR inhibit: 36*; PTEN del growth: 70; bCat KO growth: 76; Fibroblast inh: 80; HUVEC inhibit: 80

What do the screens show for `COc1ccc(-c2nnc(SCCc3ccccc3)n2N)cc1`?
H69AR inhibit: 96; PTEN del growth: 109; bCat KO growth: 96; Fibroblast inh: 46*; HUVEC inhibit: 100

What do the screens show for `Cc1cc(C)cc(NS(=O)(=O)c2ccc3c(c2)c(=O)n(C)c(=O)n3C)c1`?
H69AR inhibit: 83; PTEN del growth: 39; bCat KO growth: 46; Fibroblast inh: 34*; HUVEC inhibit: 34

Results for Cc1cc(C)c2nc(NNC(=O)c3ccc(S(=O)(=O)N4CC(C)CC(C)C4)cc3)sc2c1 (stereo not drawn) ?
PTEN del growth: 12; bCat KO growth: 9

What do the screens show for `CCOc1ccc2c(C)nc(NC3=NC(C)(C)C=C(C)N3)nc2c1`?
H69AR inhibit: 94; PTEN del growth: 9; bCat KO growth: 12; Fibroblast inh: 83; HUVEC inhibit: 79

What do the screens show for `CCNC(=O)CSc1nnc(-c2ccccc2Br)n1-c1cccc(C(F)(F)F)c1`?
PTEN del growth: 79; bCat KO growth: 90

Results for COc1ccc2oc(C(=O)C3CC3)c(NC(=O)CCCN3C(=O)c4ccccc4C3=O)c2c1 ?
H69AR inhibit: 31*; Fibroblast inh: 92; HUVEC inhibit: 86

What do the screens show for `COc1ccc(CNCc2cc3c(C(C)(C)C)nn(-c4ccccc4)c3[nH]c2=O)cc1`?
H69AR inhibit: 24*; PTEN del growth: 0.6*; bCat KO growth: 0.5*; Fibroblast inh: 69; HUVEC inhibit: 72

Results for COc1ccc(O[C@H]2C=C[C@@H](c3ccccc3)O[C@@H]2CO/N=C(\C)CCC(=O)OC[C@H]2O[C@H](c3ccccc3)C=C[C@@H]2Oc2ccc(OC)cc2)cc1 ?
PTEN del growth: 82; bCat KO growth: 74

What do the screens show for `CC(C(=O)O)N1C(=O)C2C3CC(C2C1=O)C1C(c2ccccc2)c2sc(=O)[nH]c2SC31` (stereo not drawn)?
PTEN del growth: 98; bCat KO growth: 93

How did CC(C)OP(=O)(OC(C)C)C(NC(=O)c1ccc(Br)cc1)c1ccccc1 (stereo not drawn) do in these assays?
H69AR inhibit: 28*; PTEN del growth: 51; bCat KO growth: 68; Fibroblast inh: 94; HUVEC inhibit: 78

How did Cc1ccc(C2=Nc3ccccc3NC(C)(c3ccc(C)o3)C2)o1 (stereo not drawn) do in these assays?
H69AR inhibit: 38*; PTEN del growth: 88; bCat KO growth: 75; Fibroblast inh: 86; HUVEC inhibit: 85

How did Cn1c(SCC(=O)N2CCCCCC2)nc2c([nH]c3ccccc32)c1=O do in these assays?
H69AR inhibit: 38*; PTEN del growth: 92; bCat KO growth: 85; Fibroblast inh: 67; HUVEC inhibit: 81

What do the screens show for `CCn1c(SCC(=O)N2CCOCC2)nc2oc3c(Cl)cc(Cl)cc3c(=O)c2c1=O`?
H69AR inhibit: 14*; PTEN del growth: 13; bCat KO growth: 11; Fibroblast inh: 87; HUVEC inhibit: 88

Results for CCOc1ccc(NC(=O)CSC2=C(C#N)C(c3ccc4c(c3)OCO4)CC(=O)N2)cc1 (stereo not drawn) ?
H69AR inhibit: 84; PTEN del growth: 109; bCat KO growth: 85; Fibroblast inh: 96; HUVEC inhibit: 96
